Compounds with a hit are over-represented: about 4.8% of the library has one in this group of screens.
HSF1 inh = HSF1 inhibitors in luciferase reporter cells, primary screen, cell-based, NIH3T3, luminescence; NIH3T3-HGL HSE-luciferase, MG132-induced, luminescence 8 h; hits give low values; activity change, negative = inhibition, % at 7.5 µM (by protocol); 0.77% of 300,000 active; AID 2098, 2009;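 active = more than half of replicate wells show activity change below -50%, luminescence cut by over half; inconclusive = some wells, but at most half, below -50%; inactive = no replicate well below -50%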;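 note: luciferase reports HSF-1 transcriptional activity via heat shock element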
GPR7 antagonist = GPR7 receptor antagonists, primary screen, cell-based, fluorescence, single concentration | GPR7-expressing cells, fluorescence antagonist assay | inhibition, % at 4.4 µM | 1.1% of 290,000 active | AID 1861, 2009; in the data active = inhibition above about 16%, passing the limit was not always enough;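 note: cells stimulated with the agonist NPW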
Target sequence (P48145 whole entry, looked up): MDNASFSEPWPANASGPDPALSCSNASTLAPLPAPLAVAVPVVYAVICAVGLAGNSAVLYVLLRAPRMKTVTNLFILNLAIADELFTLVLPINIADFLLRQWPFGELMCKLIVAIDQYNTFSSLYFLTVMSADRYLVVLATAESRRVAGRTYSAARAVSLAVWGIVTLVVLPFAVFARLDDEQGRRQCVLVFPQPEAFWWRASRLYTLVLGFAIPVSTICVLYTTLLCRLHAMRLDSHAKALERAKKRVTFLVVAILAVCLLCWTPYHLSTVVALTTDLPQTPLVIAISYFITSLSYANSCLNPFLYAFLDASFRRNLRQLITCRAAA
Jurkat NFkB inh = inhibitors of induced NF-kB luciferase reporter, primary screen, TCR NF-kB activation inhibitor project, cell-based, luminescence, uHTS | Jurkat, PMA/ionomycin-induced NF-kB luciferase reporter | inhibition, % at 4 µM | 0.53% of 330,000 active | AID 435003, 2010; in the data active = inhibition above about 50%
T cruzi inh = inhibitors of intracellular T. cruzi growth, primary screen, luminescence, NIH3T3 host cells; inhibition, % (concentration not given with the values); 1.4% of 300,000 active; T. cruzi beta-gal in NIH3T3, 90 h;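 active = mean inhibition across valid replicates above about 55%, limit read from the data; inconclusive = mean below that limit but half or more replicates reach it; inactive = mean below it, under half of replicates reach it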;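 note: signal also drops with host cell toxicity which is not excluded here; higher percent means less beta-gal luminescence so fewer parasites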
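Test system: β-gal T. cruzi (Tulahuen C4) inside NIH/3T3 cells / Quantity: 5,000 cells/well / Measured by: luminescence from GalScreen with 0.05% NP40, read after 60 min / Medium: DMEM plus 2% FBS / Measure: parasite load inhibition, % / Reagent: Tulahuen C4 trypomastigotes, 5000/well / Schedule: co-culture of at least 90 h after 3 h attachment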
HSF-1 act = HSF-1 activators, primary screen, NIH3T3-HGL cells, MG132 stress, luminescence, single point | NIH3T3-HGL HSF-1 luciferase reporter, 8 h; 100% = twice DMSO control signal | activation, % at 9 µM | 1.7% of 300,000 active;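 active = mean replicate activation of at least 50% with a set share of replicates each reaching 50%; inconclusive = only one of those two conditions met; inactive = mean below 50% and too few replicates reaching it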
697 NFkB inh = inhibitors of PMA/ionomycin-induced NF-kB reporter, 697 cells, primary screen, B-cell NF-kB inhibitor project, cell-based, luminescence, uHTS; 697 B-cell NF-kB luciferase reporter, 16 h; inhibition, % at 4 µM; 0.33% of 330,000 active; AID 435022, 2010; in the data active = inhibition above about 35%
Jurkat NFkB conf = PMA/ionomycin-induced NF-kB reporter inhibitors, Jurkat retest, confirmation, T-cell NF-kB inhibitor project, cell-based, luminescence, single concentration. inhibition, % at 4 µM. 27% of 2,700 active. shares compounds with Jurkat NFkB inh. Jurkat NF-kB luciferase, 16 h;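 active = inhibition reaching about 45% at 4 µM in either replicate, limit read from the data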
697 NFkB conf = PMA/ionomycin-induced NF-kB reporter inhibitors, 697 retest, confirmation, B-cell NF-kB inhibitor project, cell-based, luminescence, single concentration | shares compounds with 697 NFkB inh | 697 B-cell NF-kB luciferase, 16 h | inhibition, % at 4 µM | 35% of 2,000 active | AID 449746, 2010; in the data active = inhibition mostly above about 28%, no sharp cut-off; inactive = mostly below about 22%
Numbers stand for hits; . = inactive; ? = inconclusive; / = not tested or not shown.

SMILES	HSF1 inh	GPR7 antagonist	Jurkat NFkB inh	T cruzi inh	HSF-1 act	697 NFkB inh	Jurkat NFkB conf	697 NFkB conf
O=C1CCCC/C=C\C[C@H](CC(=O)N(CCO)Cc2ccccc2)C(=O)NCCO1	/	/	.	/	/	.	/	/
Cc1ccc(Cn2ccc(=O)c(OCc3c(Cl)cccc3Cl)c2C)cc1	.	.	.	.	.	.	/	/
COc1cccc(C(=O)Nc2nc3ccccc3s2)c1	.	.	.	.	.	.	.	.
O=C(Nc1ccc2ccccc2c1)c1onc2c1CCCC2	.	.	.	.	.	.	.	.
COc1ccc(C)cc1NC(=O)c1ccccc1NS(=O)(=O)c1cccc2cccnc12	.	.	.	.	.	.	/	/
Cc1ccc(Nc2nc3ccccc3s2)cc1	.	.	.	.	59.6	.	.	.
NC1=NC(=O)C(Cc2cc(Cl)ccc2Cl)S1 (stereo not given)	.	.	.	.	.	.	/	/
Cc1ccc(C(=O)Nc2cnc3ccccc3c2)cc1	-67.4	.	59.2	.	.	.	73.3	.
CCN(CC)c1ccc2cc(C(=O)Nc3ccccn3)c(=O)oc2c1	.	.	.	.	.	.	.	.
COc1ccc(/C(N)=N/OC(=O)c2cccc([N+](=O)[O-])c2)cc1	.	.	.	.	.	.	/	/
Cc1nn(-c2nc3ccccc3[nH]2)c(N)c1-c1ccccc1	.	.	.	.	71	.	.	.
O=C(Nc1ccc(N2CCCCC2)cc1)c1ccc(F)cc1F	.	.	.	.	.	.	.	/
Cc1ccc(C(=O)Nc2ccc(N3CCCCC3)cc2)cc1	/	/	.	/	/	.	.	/
O=C(CCCN1C(=O)S/C(=C\C=C\c2ccccc2)C1=O)Nc1ccc(O)cc1	.	.	.	.	?	39.5	/	32.0
CCCCCOc1ccc(Br)cc1/C(C)=N/NC1=NCCN1	.	18	63	55	.	.	.	/
CCCCN(C(=O)CSc1ncn[nH]1)c1c(N)n(Cc2ccccc2)c(=O)[nH]c1=O	/	/	.	/	/	.	/	/
CC1=NNC(=O)/C1=C\c1cn(-c2ccccc2)nc1-c1ccc(Cl)cc1	?	.	95.2	.	.	36.5	46.2	.
CCOC(=O)c1cc(-c2csc(N/N=C/c3ccccc3Cl)n2)on1	/	.	.	/	/	.	/	/
Cc1cc(C)cc(NC(=O)c2cc(C)n(Cc3cccs3)c2C)c1	.	.	92.5	.	.	.	96.8	.
Oc1ccccc1/C=N/Nc1cccc2cccnc12	.	.	.	.	.	.	.	/
COc1ccc(-n2ncc3c(NCC(C)C)ncnc32)cc1	.	.	.	.	.	.	.	.
C(=N\Nc1nc2ccccc2s1)/c1ccco1	.	.	.	.	65.5	.	.	.
C/C(=N/N=C/c1ccc(N(C)C)cc1)c1ccccc1	.	.	.	.	.	.	.	.
COc1cc(C(=O)COC(=O)c2c(C)noc2C)cc(OC)c1OC	/	/	.	/	/	.	.	/
Cc1ccc(NC2=Nc3ccccc3CS2)cc1	.	.	.	.	.	.	.	.
SMILES	HSF1 inh	GPR7 antagonist	Jurkat NFkB inh	T cruzi inh	HSF-1 act	697 NFkB inh	Jurkat NFkB conf	697 NFkB conf
CC(C)CCn1c(SCC(=O)NC2CCS(=O)(=O)C2)nc2cc(Cl)ccc2c1=O (stereo not given)	.	/	.	.	.	.	/	/
O=C(N/N=C/C=C/c1ccccc1[N+](=O)[O-])c1ccncc1	.	.	.	.	.	.	/	/
CCOc1ccc(CNC(=O)c2cc3oc4ccccc4c3n2C)cc1	.	.	.	.	.	.	/	.
COc1ccc2oc(C(=O)Nc3nccs3)c(C)c2c1	.	/	.	.	.	.	.	.
CCSc1c(C(=O)NC)ccc2c1C(=O)c1ccccc1C2=O	.	.	.	.	.	.	/	/
CC(C)C(=O)Nc1ccc(-c2nc3ncccc3o2)cc1	.	.	.	.	.	.	/	/
CS(=O)(=O)Nc1ccc(C(=O)Nc2ccc3ccccc3c2)cc1	.	.	.	.	.	.	.	.
CCCCNc1ncnc2c1cnn2-c1ccc(Cl)cc1	.	.	.	.	.	.	/	.
Cc1cccc(C(=O)Nc2ccc3ccccc3c2)c1	.	.	.	.	66	.	.	.
COc1ccc(CNC(=O)CN(Cc2ccc(OC)cc2)C(=O)CCC(=O)Nc2nccs2)cc1	.	.	.	.	.	.	/	/
COc1ccc2oc(=O)c(C(=O)Nc3ccccc3O)cc2c1	.	.	.	.	.	.	.	.
COc1ccccc1NC(=O)CCc1nc(-c2ccccc2F)no1	.	.	.	.	.	.	/	/
COc1ccc(C2=NN3C(C2)c2ccccc2OC32C(=O)N(C)c3ccccc32)cc1 (stereo not given)	.	.	.	.	92.3	.	.	.
O=c1[nH]c(Nc2nc3ccccc3o2)nc2c1CCCC2	.	.	71	60	.	.	.	.
C=CC(=O)Nc1ccc(Nc2nc(NC3CCC(N(C)C)CC3)nc3c2ncn3C(C)C)cc1 (stereo not given)	/	/	100.3	/	/	97.1	96.8	80.5
CCC1CCC2(CC1)NC(=O)N(CC(=O)c1c(C)[nH]c3ccccc13)C2=O (stereo not given)	.	.	.	.	.	.	/	/
CCNC(=O)O/N=C(\C)c1sc(-c2ccc(Cl)cc2)nc1C	.	.	.	.	60	.	.	/
N=c1ccn2c(n1)O[C@H]1[C@@H](CO)[C@H](O)O[C@H]12	/	/	53	/	/	70	61	61
COc1cccc(C(=O)Nc2ccc3ccccc3c2)c1	.	.	.	.	.	.	.	.
CCC(C)NC(=O)C1CCC(CNS(=O)(=O)c2ccc3c(c2)CC(C)N3C(=O)C2CC2)CC1 (stereo not given)	.	.	.	.	.	.	/	/
c1ccc(CSC2=NNC(c3ccccn3)S2)cc1 (stereo not given)	.	.	71	63	.	.	.	/
CCn1c(C)nc2cc(-c3nc4n(n3)Cc3ccccc3-4)ccc21	-93	.	91	.	.	70	91	74
COc1cc2c(c(OC)c1OC)-c1ccc(OC)c(=O)cc1[C@@H](NC(C)=O)CC2	.	.	71	.	.	.	69	.
N#Cc1c(NC(=O)CSc2ncn[nH]2)sc2c1CCCCC2	.	.	63.4	.	.	70.5	64.9	59.2
Cc1cc(Cl)ccc1OCC(=O)Nc1nc(-c2cccs2)cs1	.	.	.	.	.	.	/	/
